A3G deaminase: blocks human APOBEC3G single-stranded DNA deamination; inhibition, % at 20 µM; recombinant A3G, ssDNA deamination FAM/TAMRA fluorescence; 330,000 compounds, 0.28% hits; AID 493012; Q9HC16;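 active means inhibition of at least 40% at 20 µM, with no more than 30% in the related APOBEC3A deaminase screen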
pCIP destab: compounds decreasing mouse p/CIP protein stability; 290,000 compounds, 0.01% hits; Q05BA5; F442A p/CIP-EGFP cells, EGFP fluorescence, 16 h; AID 1984; decrease of EGFP signal, % at 10 µM;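 active means EGFP signal decrease of at least 30% at 10 µM or well 3 SD below plate mean, unless failing retest; inactive means the rest, including hits failing retest or dose response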
TbMetRS inhib: Trypanosoma brucei MetRS inhibition | 360,000 compounds, 0.4% hits | AID 624268 | inhibition, % at 11.9 µM | purified T. brucei MetRS, ATP depletion, Kinase-Glo luminescence;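 active means inhibition above a per-plate cutoff of the control wells' mean inhibition plus 3 SD, cut at about 5.5% in these data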
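assay system = parasite MetRS enzyme | timing = 15 min preincubation, 2 h reaction, all 25 °C | evaluation = percent inhibition relative to median high and low control wells | medium = HEPES buffer containing pyrophosphatase, BSA, spermine, DTT | compound = single dose, 11.9 µM final nominal, 0.9% final DMSO | detection = Kinase-Glo luminescence, ATP depletion format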
A3A deaminase: blocks human APOBEC3A ssDNA deamination; P31941; recombinant A3A, FAM/TAMRA ssDNA deamination fluorescence; inhibition, % at 20 µM; 330,000 compounds, 0.41% hits; AID 493011;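 active means at least 40% inhibition at 20 µM here, with at most 30% in a related deaminase screen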
Target sequence (P31941 whole entry, looked up): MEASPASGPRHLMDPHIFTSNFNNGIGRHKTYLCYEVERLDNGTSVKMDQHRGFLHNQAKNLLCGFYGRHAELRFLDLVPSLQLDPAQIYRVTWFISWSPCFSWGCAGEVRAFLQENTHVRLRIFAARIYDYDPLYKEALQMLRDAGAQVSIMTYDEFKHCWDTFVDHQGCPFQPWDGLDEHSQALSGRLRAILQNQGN
PHOSPHO1 block: PHOSPHO1 (human) inhibition. Q8TCT1. recombinant PHOSPHO1, absorbance phosphatase assay. inhibition, % at 13.3 µM. 290,000 compounds, 1.1% hits. AID 1565; in the data active means inhibition above about 60%
Target sequence (Q8TCT1 whole entry, looked up): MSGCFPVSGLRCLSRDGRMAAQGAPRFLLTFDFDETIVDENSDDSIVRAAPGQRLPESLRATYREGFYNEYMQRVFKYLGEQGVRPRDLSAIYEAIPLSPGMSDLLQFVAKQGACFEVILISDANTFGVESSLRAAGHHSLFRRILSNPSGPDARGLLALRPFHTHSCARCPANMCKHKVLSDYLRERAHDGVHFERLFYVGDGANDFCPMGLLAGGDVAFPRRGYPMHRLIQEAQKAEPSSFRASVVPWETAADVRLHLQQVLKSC
TbMetRS confirm: Trypanosoma brucei MetRS inhibition confirmed | shares compounds with TbMetRS inhib | T. brucei MetRS enzyme, luminescence (ATP depletion) | 1,400 compounds, 93% hits | inhibition, % at 11.9 µM; in the data active means inhibition above about 7%
Jurkat tox: counter-screen for T. brucei MetRS inhibitors: Jurkat cell cytotoxicity; shares compounds with TbMetRS inhib; 1,400 compounds, 12% hits; AID 624413; inhibition, % at 8.3 µM; Jurkat cells viability, ATP luminescence; in the data active means inhibition above about 15%
Tb MetRS inh FP: T. brucei MetRS inhibition, orthogonal assay; inhibition, % at 11.9 µM; shares compounds with TbMetRS inhib; purified T. brucei MetRS, fluorescence polarization; 1,400 compounds, 44% hits; in the data active means inhibition above about 17%
Of the large screens only hits and unclear results are named; the others gave an inactive call (follow-up assays come after a bar, where shown). Only some compounds are listed: those with a hit (about 1.8% of all), similar ones and a draw of the others.

CCN1CCN(c2nc3ccccc3nc2C(C#N)S(=O)(=O)c2ccc(C)cc2)CC1 (stereo not given)	none
CCn1c(C)cc2c(c1=O)C(c1ccc3c(c1)OCO3)C(C#N)=C(N)O2 (stereo not given)	TbMetRS inhib 22.7 | TbMetRS confirm inactive | Jurkat tox inactive | Tb MetRS inh FP inactive
O=C(Cn1cnc(S(=O)(=O)N2CCCC2)c1)Nc1cccc(Br)c1	TbMetRS inhib 14.4 | TbMetRS confirm 36.2 | Jurkat tox inactive | Tb MetRS inh FP inactive
CC(C)(C)C(=O)NC1CCN(CC(=O)Nc2ccc3c(c2)OCO3)CC1	none
COc1ccc(OC)c(-n2c(SCC(N)=O)nnc2-c2c[nH]c3ccccc23)c1	TbMetRS inhib 9.7 | TbMetRS confirm 20.3 | Jurkat tox inactive | Tb MetRS inh FP inactive
CCO[C@H]1OC(C(=O)NCc2nc3ccccc3[nH]2)=C[C@@H](c2ccc(C(F)(F)F)cc2)[C@@H]1CCCO	TbMetRS inhib 11.1 | TbMetRS confirm 34.9 | Jurkat tox inactive | Tb MetRS inh FP inactive
Cc1c(NS(=O)(=O)c2cc(C(=O)NCc3cccnc3)ccc2Cl)c(=O)n(-c2ccccc2)n1C	none (no result: pCIP destab, PHOSPHO1 block)
CCO[C@@H]1OC(C(=O)NCc2nc3ccccc3[nH]2)=C[C@H](c2ccc(C(F)(F)F)cc2)[C@H]1CCCO	TbMetRS inhib 32.8 | TbMetRS confirm 61.4 | Jurkat tox inactive | Tb MetRS inh FP 37.7
c1ccc(Sc2ccncc2)cc1	none (no result: A3G deaminase, pCIP destab, A3A deaminase, PHOSPHO1 block)
CC1=C(C(=O)OC(C)C)C(c2coc3ccccc3c2=O)C2=C(CCCC2=O)N1 (stereo not given)	none
O=C(COc1nsnc1N1CCOCC1)Nc1ccc(Cl)cc1	TbMetRS inhib 11.0 | TbMetRS confirm 22.8 | Jurkat tox inactive | Tb MetRS inh FP inactive
Clc1ccc(/C=N/NC2=Nc3cccc4cccc2c34)cc1	none
CSCC[C@H](NC(=O)c1ccc(Cl)c([N+](=O)[O-])c1)c1nc2ccccc2[nH]1	TbMetRS inhib 56 | TbMetRS confirm 73 | Jurkat tox inactive | Tb MetRS inh FP 43
Cc1ccc2nc(-c3ccc(SCC(=O)Nc4ccc5c(c4)OCCO5)nc3)[nH]c2c1	TbMetRS inhib 7.4 | TbMetRS confirm 8.6 | Jurkat tox inactive | Tb MetRS inh FP 18
O=C(NCc1ccco1)c1cccc(Nc2nc3ccc(Br)cc3[nH]2)c1	TbMetRS inhib 10.4 | TbMetRS confirm 40.4 | Jurkat tox inactive | Tb MetRS inh FP 31.7
CC(Oc1ccc2c(-c3ccccc3)cc(=O)oc2c1)C(=O)NC(Cc1c[nH]c2ccc(O)cc12)C(=O)O (stereo not given)	TbMetRS inhib 7.4 | TbMetRS confirm 16.9 | Jurkat tox inactive | Tb MetRS inh FP inactive
O=C(CCCOc1ccc(Cl)cc1Cl)NCCc1nnc2ccccn12	TbMetRS inhib 7.8 | TbMetRS confirm 18.8 | Jurkat tox inactive | Tb MetRS inh FP inactive
COc1ccccc1NS(=O)(=O)c1cc(NC(=O)C(C)C)ccc1N1CCCCC1	none
CCCCCNc1ncnc2c(C)[nH]nc12	none (no result: A3G deaminase, pCIP destab, A3A deaminase, PHOSPHO1 block)
O=C(OCc1cc(=O)n2c(n1)sc1ccccc12)c1cccc(O)c1	none
CC1(C)C(=O)OC(C(=O)c2ccccc2)C2(CCCCC2)C1=O (stereo not given)	none
CCN(CC)CCOCCOC(=O)C1(c2ccccc2)CCCC1	none (no result: pCIP destab, PHOSPHO1 block)
O=C(NCc1nc2ccccc2[nH]1)c1cccc(S(=O)(=O)N2CCOCC2)c1	TbMetRS inhib 64.6 | TbMetRS confirm 94.1 | Jurkat tox inactive | Tb MetRS inh FP 57.5
C#Cc1ccc([C@@H]2C=C(C(=O)NCc3nc4ccccc4[nH]3)O[C@H](OCC)[C@H]2CCCO)cc1	TbMetRS inhib 27.6 | TbMetRS confirm 51.5 | Jurkat tox inactive | Tb MetRS inh FP 32.6
O=C(CSc1nc2ccccc2[nH]1)NC1CCS(=O)(=O)C1 (stereo not given)	TbMetRS inhib 9.3 | TbMetRS confirm 17.6 | Jurkat tox inactive | Tb MetRS inh FP inactive
CC(=O)N1c2ccc(S(=O)(=O)N3CCCC3C(=O)Nc3ccc(C)cc3)cc2CC1C (stereo not given)	none
Cc1nonc1NC(=O)CSc1nc2ccc(Cl)cc2[nH]1	TbMetRS inhib 18.8 | TbMetRS confirm 33.4 | Jurkat tox inactive | Tb MetRS inh FP 17.9

High-throughput results as filed in PubChem BioAssay.
